Results as given in ChEMBL document CHEMBL1221318, “Two distinct classes of novel pyrazolinecarboxamides as potent cannabinoid CB1 receptor agonists” (Bioorg Med Chem Lett, 2010).
Activity calls are given as the source filed them. No cut-off for these calls is given here.

Tests used:
Cannabinoid receptor 1 [1] = biological target: T1, Cannabinoid receptor 1 (Homo sapiens, UniProt P21554); assay: Displacement of [3H]CP-55940 from human recombinant CB1 receptor expressed in CHO cells; type: cell-based
T1 sequence (P21554 whole entry): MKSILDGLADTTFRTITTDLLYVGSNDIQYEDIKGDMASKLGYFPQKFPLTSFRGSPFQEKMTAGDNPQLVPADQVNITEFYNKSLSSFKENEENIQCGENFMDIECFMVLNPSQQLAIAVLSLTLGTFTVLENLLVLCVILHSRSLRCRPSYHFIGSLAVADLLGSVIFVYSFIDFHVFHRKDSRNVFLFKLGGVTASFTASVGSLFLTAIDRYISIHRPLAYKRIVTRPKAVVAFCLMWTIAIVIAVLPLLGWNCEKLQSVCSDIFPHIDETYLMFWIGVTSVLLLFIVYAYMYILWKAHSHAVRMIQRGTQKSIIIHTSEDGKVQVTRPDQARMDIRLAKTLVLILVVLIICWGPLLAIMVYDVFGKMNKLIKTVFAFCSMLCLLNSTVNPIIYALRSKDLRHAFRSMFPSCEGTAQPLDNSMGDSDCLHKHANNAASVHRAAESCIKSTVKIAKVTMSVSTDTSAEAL

Cannabinoid receptor 2 [2] = biological target: T2, Cannabinoid receptor 2 (Homo sapiens, UniProt P34972); assay: Displacement of [3H]CP-55940 from human recombinant CB2 receptor expressed in CHO cells; type: cell-based
T2 sequence (P34972 whole entry): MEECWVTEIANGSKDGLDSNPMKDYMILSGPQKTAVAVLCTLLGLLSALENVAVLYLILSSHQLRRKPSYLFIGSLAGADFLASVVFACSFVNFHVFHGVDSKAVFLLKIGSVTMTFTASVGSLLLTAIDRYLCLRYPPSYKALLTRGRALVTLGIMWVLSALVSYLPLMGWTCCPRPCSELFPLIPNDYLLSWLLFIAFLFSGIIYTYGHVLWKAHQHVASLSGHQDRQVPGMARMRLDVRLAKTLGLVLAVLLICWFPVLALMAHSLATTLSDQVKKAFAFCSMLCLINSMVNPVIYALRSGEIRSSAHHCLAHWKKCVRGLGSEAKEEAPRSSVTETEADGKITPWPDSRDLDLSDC

Cannabinoid receptor 1 [3] = biological target: T1, Cannabinoid receptor 1; assay: Agonist activity at human recombinant CB1 receptor expressed in CHO cells assessed as effect on CP-55940 induced PLA2 activation by [3H]arachidonic acid release assay; type: functional, cell-based; settings: for Kb: read-out: pA2 (converted)
Cannabinoid receptor 2 [4] = biological target: T2, Cannabinoid receptor 2; assay: Inverse agonist activity at human recombinant CB2 receptor expressed in CHOK1 cells assessed as effect on forskolin-stimulated adenylate cyclase activity by cAMP accumulation assay; type: functional, cell-based, CHO-K1
In short: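 CHO-K1 cells expressing human CB2, grown in serum-supplemented medium with glutamine, Hygromycin B and G418 at 37 °C, 5% CO2. Confluent cells loaded with [3H]adenine for 2 h, then 20 min in PBS with 1 mM IBMX and 3×10^-7 M forskolin ± compound (10^-10–10^-6 M). Stopped with TCA; [3H]cAMP/[3H]ATP separated on Dowex/alumina, scintillation counted, basal subtracted; […], two independent experiments in triplicate.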

Rattus norvegicus = assay: Neuroprotective activity in Lewis rat assessed as reduction of experimental autoallergic encephalomyelitis-induced motor deficits at 20 mg/kg, po qd for 11 days; type: functional, organism-based; design: dose 20 mg/kg
In short: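 Male Lewis rats, 175–225 g, inoculated day 0 by subcutaneous hind-paw injection, under isoflurane, of a saline emulsion of complete Freund adjuvant, M. tuberculosis H37RA and guinea pig myelin basic protein. Oral dosing once daily from day one. Motor dysfunction scored daily on a 0–10 scale, with body weights; paralysis intensity analysed as AUC and average score.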

Structure (SMILES)	Ki (Cannabinoid receptor 1 [1]) [nM]	Ki (Cannabinoid receptor 2 [2]) [nM]	EC50 (Cannabinoid receptor 1 [3]) [nM]	Kb (Cannabinoid receptor 1 [3]) [nM]	pA2 (Cannabinoid receptor 1 [3]; cho)	EC50 (Cannabinoid receptor 2 [4]) [nM]	Activity (Rattus norvegicus)
CCCCCC1=NN(C(=O)NC2CCCCCCC2)CC1c1ccccc1 (stereo unspecified)	11.9	26.6					
CCCCCN1N=C(C(=O)N[C@H]2C[C@H]3CC[C@]2(C)C3(C)C)CC1c1ccccc1F (stereo partly specified)	6.1	9.1	3.98	7.94			
CCCCCC1=NN(C(=O)NC2CCCCCC2)CC1c1ccccc1 (stereo unspecified)	15.3	19.8					
CCCCCC1=NN(C(=O)N[C@H]2C[C@H]3CC[C@]2(C)C3(C)C)CC1c1ccccc1 (stereo in doubt; 9)	28.5	7.4	0.631	7.94			
CCCCCC1=NN(C(=O)c2cccc3ccccc23)CC1c1ccccc1 (stereo unspecified)	164	103	31.6				
CCCCCC1=NN(C(=O)Nc2ccccc2C(F)(F)F)CC1c1ccccc1 (stereo unspecified)	70	15					
CCCCCC1=NN(C(=O)NCC23CC4CC(CC(C4)C2)C3)CC1c1ccccc1 (stereo unspecified)	16.1						
CCCCCN1N=C(C(=O)NC2C3CC4CC(C3)CC2C4)CC1c1ccccc1 (stereo unspecified)	9.2	7.1		7.94			
CCCCC1=NN(C(=O)NC(C)(C)c2ccccc2)CC1c1ccccc1 (stereo unspecified)	14.2	35.6	3.98				
CCCCCC1=NN(C(=O)NC2CCCCC2)CC1c1ccccc1 (stereo unspecified)	52	79					
CCCCCC1=NN(C(=O)NC23CC4CC(CC(C4)C2)C3)CC1c1ccccc1 (stereo unspecified)	68	14.9	398				
CCCCCN1N=C(C(=O)N[C@H]2C[C@H]3CC[C@]2(C)C3(C)C)CC1c1ccccc1 (stereo partly specified)	4.7	20.1	5.01	7.94			
CCCCC1=NN(C(=O)NC(C)(C)c2ccccc2)CC1c1ccsc1 (stereo unspecified)	19.3	62	39.8				
CCCCCC1=NN(C(=O)N[C@H]2CC3CC[C@]2(C)C3(C)C)CC1c1ccccc1 (single isomer, unassigned)	46.8	36	158				
CCCCC1=NN(C(=O)NC(C)(C)c2ccccc2)C(C)(C)C1c1ccccc1 (stereo unspecified)	9	11.9					
CCCCCC1=NN(C(=O)NC[C@@H]2CC[C@H]3C[C@@H]2C3(C)C)CC1c1ccccc1 (stereo partly specified)	15.6	13.3	2000				
CCCCC1=NN(C(=O)NC(C)(C)c2ccc(F)cc2)CC1c1cccc(F)c1 (stereo unspecified)	44.9	74	100				
CCCCCC1=NN(C(=O)NC2CCCc3ccccc32)CC1c1ccccc1 (stereo unspecified)	33.1	22.5					
CCCCCC1=NN(C(=O)Nc2cccc3ccccc23)CC1c1ccccc1 (stereo unspecified)	7.4	36.6	1580				
CCCCCN1N=C(C(=O)NC(C)(C)c2ccc(F)cc2)CC1c1ccccc1 (stereo unspecified)	118	121	3.98	7.94			
CCCCCC1=NN(C(=O)NC2C3CC4CC(C3)CC2C4)CC1c1ccccc1 (stereo unspecified)	6.4	6.3	25.1				
CCCCCC1=NN(C(=O)NC(C)(C)c2ccccc2)CC1c1ccccc1 (stereo unspecified)	3.26	17.6	3.98				
CCCCCC1=NN(C(=O)NCC2CCCCC2)CC1c1ccccc1 (stereo unspecified)	15.3	53					
CCCCC1=NN(C(=O)N[C@H]2C[C@H]3CC[C@]2(C)C3(C)C)C(C)(C)C1c1ccccc1 (stereo partly specified)	16.1	3.4					
CCCCCC1=NN(C(=O)NCc2ccccc2)CC1c1ccccc1 (stereo unspecified)	51	260	398				
CCCCCCC(C)(C)c1cc(O)c2c(c1)OC(C)(C)[C@@H]1CCC(=O)C[C@@H]21 [NABILONE]	5.1	17.6	3.98				
CCCCC1=NN(C(=O)NC(C)(C)c2ccc(F)cc2)CC1c1ccccc1F (stereo unspecified)	32	89	126				
CCCCCC1=NN(C(=O)NC2C[C@H]3CCC2(C)C3(C)C)CC1c1ccccc1 (single isomer, unassigned)	8.3	5.3	3.98		8.1	3.16	Active
